Measured values as given in article PMC6039207 (Clinical and Translational Science, 2018).
Marks after values point to notes of the source that are not given here.

Legend:
brain FAAH = target: T1, brain FAAH (Homo sapiens, UniProt O00519); assay: brain FAAH occupancy by PET with [11C]MK3168; format: in vivo
T1 sequence (O00519 1-579): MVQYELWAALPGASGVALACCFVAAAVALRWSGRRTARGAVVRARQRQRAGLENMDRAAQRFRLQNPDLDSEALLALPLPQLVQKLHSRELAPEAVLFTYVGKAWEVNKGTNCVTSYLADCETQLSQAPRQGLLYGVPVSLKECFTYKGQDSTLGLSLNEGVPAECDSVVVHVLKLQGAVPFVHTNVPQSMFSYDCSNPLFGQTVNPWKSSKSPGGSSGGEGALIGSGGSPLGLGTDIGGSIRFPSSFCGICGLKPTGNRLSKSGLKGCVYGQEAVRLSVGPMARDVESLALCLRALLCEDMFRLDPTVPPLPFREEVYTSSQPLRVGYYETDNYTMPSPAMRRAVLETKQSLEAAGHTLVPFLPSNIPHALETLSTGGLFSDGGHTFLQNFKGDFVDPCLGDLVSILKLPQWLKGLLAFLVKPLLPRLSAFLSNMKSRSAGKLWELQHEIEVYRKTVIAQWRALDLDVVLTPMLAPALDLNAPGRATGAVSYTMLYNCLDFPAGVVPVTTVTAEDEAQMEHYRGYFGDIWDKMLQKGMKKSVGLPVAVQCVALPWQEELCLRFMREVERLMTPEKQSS
How it was run: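 Healthy men were scanned by PET with [11C]MK3168 at baseline. In Part 2, scans followed single oral doses (2.5–100 mg range, adaptive; tracer injected 1 h postdose), with repeat doses at least 1 week apart. In Part 3, scans were 24 h after a single dose and 24 h after the last of 7 daily doses. Occupancy came from two-tissue compartment VT, baseline versus treatment.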

[1] = JNJ-42165279 plasma and urine pharmacokinetics, MAD study; format: in vivo, human
How it was run: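 Plasma and urine samples were taken from healthy volunteers given oral test compound once daily for 10 days (10–100 mg cohorts). Plasma was assayed by validated LC/MS/MS, with profiles over 0–24 h on day 1 and 0–96 h on day 10. PK parameters came from noncompartmental analysis. Accumulation ratios compared day 10 with day 1.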

FAAH [2] = target: T2, FAAH (Homo sapiens, UniProt O00519); assay: FAAH activity in leukocytes; format: in vivo
T2 sequence (O00519 1-579): T1 sequence (O00519 1-579)
How it was run: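 Leukocyte FAAH activity was assayed in healthy volunteers dosed orally once daily for 10 days (10–100 mg cohorts, placebo controls). It was expressed as percent of predose activity. Sampling ran 0–24 h postdose on day 1 and 0–96 h after the day-10 dose. In the PET study, leukocytes were also sampled at scan midpoint, about 4 h 45 min postdose.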

[3] = treatment-emergent adverse events and safety, MAD study; format: in vivo, human; conditions: MAD and PET studies
How it was run: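 Safety covered treatment-emergent adverse events, physical examinations, laboratory tests, 12-lead ECG and vital signs. Subjects were healthy volunteers on 10 days of once-daily oral test compound (10–100 mg) or placebo, double-blind and randomized, six active and two placebo per cohort.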

CSF FAA (AA, AEA, OEA) = assay: FAA concentrations in CSF; format: in vivo, human; conditions: for AEA concentration in cerebrospinal fluid / OEA concentration in cerebrospinal fluid / AA concentration in cerebrospinal fluid: young male volunteers, mean (SD)
How it was run: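 CSF sampled in the double-blind, placebo-controlled multiple-ascending-dose study in healthy volunteers. Oral test compound or placebo was given once daily for 10 days: 10, 25 or 75 mg in young men, 100 mg in young women, 100 mg in elderly subjects. AEA, OEA and arachidonic acid were measured predose and after 6–7 days of dosing. Values were expressed against predose or baseline.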

[4] = system: plasma FAA (AEA, OEA, PEA); assay: FAA concentrations in plasma; format: in vivo, human
How it was run: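 Plasma AEA, OEA and PEA were followed in healthy volunteers given oral test compound (10–100 mg) or placebo once daily for 10 days, six active and two placebo per cohort. Concentration–time profiles were taken on day 1 (0–24 h postdose) and day 10 (0–96 h postdose). Mean peak values were compared with mean peak placebo values.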

behavioral evaluations = format: in vivo, human
[5] = JNJ-42165279 concentration in CSF, MAD study; format: in vivo, human; conditions: after 7 days
How it was run: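 Test compound in CSF was quantified by a validated LC/MS/MS method after 7 days of once-daily oral dosing in healthy volunteers: 10 mg young men, 25 mg young men, and 100 mg elderly (men only). Values were related to plasma concentrations at Cmax on day 10.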

plasma protein binding = format: in vitro ADME; conditions: humans, estimated
FAAH [6] = conditions: cited from earlier work
WBC FAAH = conditions: 4 mg once-daily dose more than sufficient; cited from earlier work
[7] = patients with osteoarthritis; cited from earlier work
human FAAH = conditions: cited from earlier work
[8] = [11C]MK3168 radiometabolite analysis and brain uptake; format: in vivo, human; conditions: for standardized uptake value (SUV), gray matter regions / tracer uptake in gray matter regions: baseline
How it was run: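 In healthy men, the tracer was given as a slow IV bolus (356 ± 57MBq; molar activity 111 ± 67 GBq/μmol), synchronized with a 90-min list-mode PET/CT acquisition after low-dose CT for attenuation correction. Discrete arterial samples at each scan measured parent tracer and radiometabolites as the input function. Brain time-activity curves came from MRI-coregistered, template-based regions.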

[9] = single clinical doses, healthy volunteers; cited from earlier work
[10] = ∼24 h after stopping the 10 mg dosing
[11] = day 10 vs day 1, doses 10–100 mg, range across cohorts
[12] = Predose (baseline), 10 mg cohort
[13] = Predose (baseline), 25 mg cohort
[14] = Predose (baseline), 75 mg cohort

With `O=C(Nc1cnccc1Cl)N1CCN(Cc2ccc3c(c2)OC(F)(F)O3)CC1` [JNJ‐42165279] the “occupancy of brain FAAH” value (brain FAAH; 24 h after dosing with 10 mg) was 80–85%, the “FAAH occupancy at trough” value (brain FAAH; after the first dose of 10 mg) was over 80% and the “doses giving saturation of brain FAAH occupancy” value (brain FAAH; in vivo) was at least 10 mg. For the same compound, the “brain FAAH occupancy” value (brain FAAH; single doses of 2.5 and 5 mg, at estimated Cmax) was “lesser, although appreciable, occupancy”, the “brain FAAH occupancy” value (brain FAAH; single doses of 10, 25, and 50 mg, at estimated Cmax) was 96–98% and the “brain FAAH occupancy” value (brain FAAH; [10]) was at least 80%. For the same compound, the “estimated accumulation ratio for AUC” value [1, 11] was 144–337%, the “estimated accumulation ratio for Cmax” value [1, 11] was 98–156% and the terminal half-life ([1]; in vivo) was 8 to 14 h. The Mean plasma half-life ([1]; range of cohort means, 10–100 mg QD) was 8.14 to 14.1 h, the “FAAH activity remaining in leukocytes, mean trough” value (FAAH [2]; relative to predose values, after a single dose, 10–100 mg dose range) was 7.85–10.4% and the “FAAH activity recovered in leukocytes” value (FAAH [2]; [10]) was about 50%. For the same compound, the “deaths, serious or severe TEAEs, discontinuations due to TEAEs” value [3] was “No deaths, serious, or severe treatment emergent adverse event (TEAEs) or discontinuations due to TEAEs”, the “vital signs, ECG parameters including QTc, physical examination” value [3] was “no clinically significant treatment effects were observed” and the “increase of mean CSF AEA concentration relative to predose” value (CSF FAA (AA, AEA, OEA); 10 mg daily for 7 days) was about 45 fold. For the same compound, the “increase of mean CSF OEA concentration relative to predose” value (CSF FAA (AA, AEA, OEA); 10 mg daily for 7 days) was about 6.6 fold, the “increase of mean CSF AEA concentration relative to predose” value (CSF FAA (AA, AEA, OEA); 25 mg daily for 7 days) was about 41 fold and the “increase of mean CSF OEA concentration relative to predose” value (CSF FAA (AA, AEA, OEA); 25 mg daily for 7 days) was about 5.8 fold. The “increase of mean CSF AEA concentration relative to predose” value (CSF FAA (AA, AEA, OEA); 75 mg daily for 7 days) was about 77 fold, the “increase of mean CSF OEA concentration relative to predose” value (CSF FAA (AA, AEA, OEA); 75 mg daily for 7 days) was about 7.4 fold and the “AEA concentration in cerebrospinal fluid” value (CSF FAA (AA, AEA, OEA); Day 7, 10 mg daily) was 12.6 (4.86). The “OEA concentration in cerebrospinal fluid” value (CSF FAA (AA, AEA, OEA); Day 7, 10 mg daily) was 139 (42.0), the “AA concentration in cerebrospinal fluid” value (CSF FAA (AA, AEA, OEA); Day 7, 25 mg daily, n=5) was 1.44 (0.52) ^b and the “AEA concentration in cerebrospinal fluid” value (CSF FAA (AA, AEA, OEA); Day 7, 25 mg daily, n=5) was 21.24 (7.39) ^b. The “OEA concentration in cerebrospinal fluid” value (CSF FAA (AA, AEA, OEA); Day 7, 25 mg daily, n=5) was 116.81 (26.07) ^b, the “AA concentration in cerebrospinal fluid” value (CSF FAA (AA, AEA, OEA); Day 7, 75 mg daily, n=5) was 1.81 (0.72) ^b and the “AEA concentration in cerebrospinal fluid” value (CSF FAA (AA, AEA, OEA); Day 7, 75 mg daily, n=5) was 28.88 (9.52) ^b. The “OEA concentration in cerebrospinal fluid” value (CSF FAA (AA, AEA, OEA); Day 7, 75 mg daily, n=5) was 150.24 (34.64) ^b, the “AEA concentration in cerebrospinal fluid” value (CSF FAA (AA, AEA, OEA); [12]) was 0.28 (0.31) and the “OEA concentration in cerebrospinal fluid” value (CSF FAA (AA, AEA, OEA); [12]) was 21.2 (5.33). For the same compound, the “AA concentration in cerebrospinal fluid” value (CSF FAA (AA, AEA, OEA); [13]) was 1.85 (0.52), the “AEA concentration in cerebrospinal fluid” value (CSF FAA (AA, AEA, OEA); [13]) was 0.52 (0.16) and the “OEA concentration in cerebrospinal fluid” value (CSF FAA (AA, AEA, OEA); [13]) was 20.15 (10.19). The “AA concentration in cerebrospinal fluid” value (CSF FAA (AA, AEA, OEA); [14]) was 2.04 (0.86), the “AEA concentration in cerebrospinal fluid” value (CSF FAA (AA, AEA, OEA); [14]) was 0.38 (0.21) and the “OEA concentration in cerebrospinal fluid” value (CSF FAA (AA, AEA, OEA); [14]) was 20.21 (8.25). The “increase of AEA concentrations in CSF” value (CSF FAA (AA, AEA, OEA); after 7 days of dosing) was 40–70 fold, the “doses with maximal effect on plasma AEA turnover” value ([4]; in vivo) was at least 75 mg and the “increase of plasma AEA levels” value ([4]; lowest dose tested in the MAD study (10 mg)) was at least 10 fold. The “mean peak plasma AEA concentration versus mean peak placebo values” ([4]; single doses 10–100 mg) was 5.5–10 fold, the “mean peak plasma OEA and PEA concentrations versus mean peak placebo” value ([4]; single doses 10–100 mg) was 4.3–5.6 fold and the “quality of working memory (QWM)” value (behavioral evaluations; 100 mg, elderly volunteers, P ≤ 0.05, 4 h postdose days 1, 6, 10) was “significant negative treatment effect”. For the same compound, the ARCI-53 report (behavioral evaluations; 100 mg, women of nonchild-bearing potential) was “slight similarity to sedatives and dissimilarity to stimulants”, the “treatment effect on tapping, tracking, and postural stability” value (behavioral evaluations; MAD study) was “No treatment effects were observed” and the “ARCI-53: experiences similar to marijuana or hallucinogens” value (behavioral evaluations; all groups) was “no groups reported experiences similar to marijuana or hallucinogens”. For the same compound, the “Mean concentration of JNJ-42165279 in CSF” value (“Mean concentration” below) ([5]; cohort A (25 mg)) was 8.95 ng/mL, the “Mean concentration” value ([5]; cohort D, men only) was 31.8 ng/mL and the “Mean concentration” value ([5]; cohort E (10 mg)) was 2.67 ng/mL. For the same compound, the “CSF concentration relative to plasma values at Cmax on day 10” value ([5]; slightly over) was “over 3%”, the unbound fraction (plasma protein binding) was 6.4–7.5% and the “affinity for human over rat FAAH” value (FAAH [6]) was “much higher affinity”.

For `O=C(Nc1cccnn1)N1CCC(=Cc2cccc(Oc3ccc(C(F)(F)F)cn3)c2)CC1` [PF‐04457845], the “inhibition of WBC FAAH” value (WBC FAAH) is listed as 97% and the “effect on pain perception” value [7] is listed as “no effect on pain perception”.

In the case of `CN(C)C(=O)[C@H]1C[C@@H]1c1ccc(-c2ncn(C)c2Sc2ccc(Cl)cn2)cc1` [[^11C]MK3168], the IC50 (human FAAH) is listed as 1 ± 0.6 nM, the “standardized uptake value (SUV), gray matter regions” value ([8]; at 20 min) is listed as about 3.0 and the “tracer uptake in gray matter regions” value ([8]; at 20 min) is listed as about 15 kBq/cc. The “standardized uptake value (SUV), gray matter regions” value ([8]; at 90 min) was about 2.0, the “tracer uptake in gray matter regions” value ([8]; at 90 min) was about 10 kBq/cc and the “parent tracer remaining in plasma” value ([8]; baseline scans, 10 min postinjection) was 30–40%. The “elimination of tracer from plasma” value ([8]; baseline scans, 60 min p.i.) was “almost complete elimination”.

For `CCCCCCC(C)(C)c1cc(O)c2c(c1)OC(C)(C)C1CCC(=O)CC21` (stereo not shown) [nabilone], the “effect on cognitive performance” value [9] is given as “notable impairment on cognitive performance”.
